Measurements gathered from unrelated publications.
Protocols differ between the studies behind these lines.
HTR2B: 5-hydroxytryptamine receptor 2B (HTR2B, Homo sapiens, UniProt P41595)
HTR2C: 5-hydroxytryptamine receptor 2C (HTR2C, Homo sapiens, UniProt P28335)
Tmem97: Sigma intracellular receptor 2 (Tmem97, Rattus norvegicus, UniProt Q5U3Y7)
blaNDM-1: Metallo-beta-lactamase type 2 (blaNDM-1, Klebsiella pneumoniae, UniProt C7C422)

For `COc1ccc2cccc(C(CO)CNC(=O)CF)c2c1` (centres unmarked), the EC50 was 79.4 nM (Melatonin receptor type 1A (MTNR1A, Homo sapiens, UniProt P48039); GTPγS binding, agonist, radiometric; cell membranes).
For `COc1cc(CC(C)N)c(OC)cc1I` (centres unmarked), the Ki was 1.2 nM (HTR2B; ligand displacement, radioligand).
For `CCC1CCN(C(=O)[C@H](CCCNC(=N)N)NS(=O)(=O)c2cccc3c(N(C)C)cccc23)CC1`, the Kd was 22 nM (Prothrombin (F2, Bos taurus, UniProt P00735); binding, ITC).
`COc1cc2c3c(c1OC)-c1ccccc1C[C@H]3N(C)CC2` gave a Ki of 22.2 nM (HTR2C; ligand displacement, radioligand; cell membranes).
The EC50 of `C[C@H](N)Cn1ncc2ccc3c(c21)CCCO3` is reported as 22.5 nM (5-hydroxytryptamine receptor 2A (Rattus norvegicus, UniProt P14842); calcium signal, agonist, fluorescence).
With `CCN(CC)CCNC(=O)c1ccc(F)cc1` the Ki was 120000 nM (Tmem97; ligand displacement, radioligand; cell membranes).
For `O=C(O)[C@H]1CS[C@@H]2CS[C@@H](CS)N12`, the Ki was 19000 nM (blaNDM-1; enzyme activity, inhibitor, absorbance; pH 7.5).
The EC50 of `CN(C)CCc1c[nH]c2ccc(Cn3cncn3)cc12` is reported as 14000 nM (HTR2B; calcium signal, agonist, fluorescence).
`CSc1nc(N[C@H](C(C)C)C2CC2)c2ncn([C@H]3[C@H](O)[C@H](O)[C@]4(CO)C[C@H]34)c2n1` gave a Ki of 432 nM (HTR2C; ligand displacement, radioligand).
`CC1(C)S[C@H]2CS[C@H](CS)N2[C@@H]1C(=O)O` gave a Ki of 18000 nM (blaNDM-1; enzyme activity, inhibitor, absorbance; pH 7.5).
`CCCCN1CCc2cc(OC)c(OC)cc2C1` has a Ki of 15 nM (Tmem97; ligand displacement, radioligand; cell membranes).
`CSC[C@@]12C[C@@H]1[C@@H](n1cnc3c(N[C@H](C(C)C)C4CC4)nc(Cl)nc31)[C@H](O)[C@@H]2O` has a Ki of 2570 nM (HTR2C; ligand displacement, radioligand).
`COc1cc2c3c(c1OC)-c1ccccc1CC3NCC2` (centres unmarked) gave a Ki of 446 nM (HTR2C; ligand displacement, radioligand; cell membranes).
`CC(C)C(Nc1nc(Cl)nc2c1ncn2[C@H]1[C@H](O)[C@H](O)[C@]2(CO)C[C@H]12)C(C)C` gave a Ki of 1160 nM (HTR2C; ligand displacement, radioligand).
`CCCN1CCc2cc(OC)cc3c2[C@H]1Cc1ccc(O)c(O)c1-3` gave a Kd of 2.02 nM (D(3) dopamine receptor (Drd3, Rattus norvegicus, UniProt P19020); binding, radioligand; cell membranes).
For `CC(C)[C@@H](Nc1nc(I)nc2c1ncn2[C@H]1[C@H](O)[C@H](O)[C@]2(CO)C[C@H]12)C1CC1`, the Ki was 344 nM (HTR2C; ligand displacement, radioligand).
`COc1cc(CC(C)N)c(OC)cc1I` (racemic) gave a Ki of 0.42 nM (HTR2C; ligand displacement, radioligand).
